Compound activity deposited in PubChem BioAssay by several laboratories.
Hits are enriched below; roughly 5% of the tested compounds scored in any of these assays.
UPR XBP1 act: activators of adaptive XBP1 UPR arm, primary screen, cell-based, CHO-XBP1 luciferase reporter, luminescence, uHTS | IRE1-XBP1 UPR activation; percent of tunicamycin response, DMSO as zero | activation, % at 20 µM | 0.33% of 330,000 active | AID 463104, 2010;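 active means versus positive control, 20 µM dose yields 30% or more activation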;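 further: 100% = tunicamycin at 10 µg/mL and 0% = DMSO only wells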
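incubation = overnight seeding at 37 °C, 6 h compound treatment at 37 °C | assay system = CHO-XBP1 cells stably carrying IRE1-XBP1-driven luciferase reporter | input = 1000 cells per well | detection = luciferase luminescence | dosing = single point, 20 µM final compound, 1% DMSO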
CSC inhib: cancer stem cell viability inhibitors, primary screen, luminescence | cancer stem cell-like cells viability | inhibition, % at 7.5 µM | 1.1% of 300,000 active | AID 2717, 2010; in the data active means inhibition above about 75%; inconclusive means no clear call, values can overlap the other calls; tested in HMLE shEcad cells
Beta apoptosis: inhibitors of cytokine-induced beta cell apoptosis, primary screen, luminescence; INS-1E cytokine-induced death, ATP luminescence, 48 h; percent of positive-control rescue, neutral wells zero; protection from apoptosis, % (concentration not given with the values); 0.8% of 300,000 active;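 active means Every replicate reaches about 75%, or at least half do and their mean reaches it too, limit read from the data; inconclusive means At least half of replicates reach the limit but their mean does not; inactive means Under half of replicates reach the limit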;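 further: 0% = cytokine-treated negative control wells and 100% = positive control rescue; higher means more ATP so stronger rescue from cytokine killing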
T cruzi repl: inhibitors of intracellular T. cruzi growth, primary screen, luminescence, NIH3T3 host cells; 1.4% of 300,000 active; inhibition, % (no concentration beside the values); T. cruzi beta-gal in NIH3T3, 90 h;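 active means mean inhibition across valid replicates above about 55%, limit read from the data; inconclusive means mean below that limit but half or more replicates reach it; inactive means mean below it, under half of replicates reach it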;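 further: signal also drops with host cell toxicity which is not excluded here; 0% = plate median of DMSO wells and 100% = zero luminescence signal; higher percent means less beta-gal luminescence so fewer parasites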
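assay system = mouse NIH/3T3 fibroblasts infected with β-gal-expressing T. cruzi Tulahuen C4 | input = 5,000 NIH/3T3 host cells per well | buffer or medium = DMEM plus 2% FBS | timing = 3 h host attachment, then at least 90 h co-culture | measured by = GalScreen luminescence, 60 min | evaluation = luminescence reflecting intracellular parasite burden, expressed as percent inhibition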
Mdm2 MdmX PPI: inhibitors of human Mdm2-MdmX association, primary screen, cell-based, luminescence, split luciferase, SaOS-2, uHTS; Protein Mdm4 (Homo sapiens) + E3 ubiquitin-protein ligase Mdm2 (Homo sapiens), …; inhibition, % at 8 µM; 3% of 330,000 active; SaOS-2 split-luciferase Mdm2/MdmX complementation;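 active means inhibition of at least 50% at 8 µM in the primary screen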
CHOP UPR activ: activators of apoptotic CHOP UPR arm, primary screen, cell-based, CHO-CHOP luciferase reporter, luminescence, uHTS; UPR activation; percent of tunicamycin response over DMSO baseline; AID 449763, 2010; 0.34% of 330,000 active; activation, % at 10 µM;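 active means at 10 µM dose, activation of 40% or more, normalized to positive control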;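 further: 100% = tunicamycin at 10 µg/mL and 0% = DMSO alone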
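System: CHO-CHOP luciferase reporter cell line | Buffer or medium: F12 medium containing 10% fetal bovine serum | Doses: One dose, 10 µM in 0.5% DMSO | Times: 6 h compound exposure at 37 °C after overnight seeding | Signal: Luciferase luminescence | Read-out: % activation vs tunicamycin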
XBP1 UPR conf: IRE1-XBP1 UPR arm activators, confirmation, cell-based, CHO-XBP1 luciferase reporter, luminescence, single concentration; shares compounds with UPR XBP1 act; activation, % at 20 µM; 63% of 1,000 active;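 active means reporter signal at least 30% of the positive control's activation in two or more of four replicate wells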;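 further: plate controls were DMSO negative control for no effect and tunicamycin 10 µg/mL positive control for full effect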
Mdm2-MdmX conf: Mdm2-MdmX complex disruptors, retested hits, confirmation, luminescence, single concentration; shares compounds with Mdm2 MdmX PPI; inhibition, % at 8 µM; Mdm2-MdmX binding, luminescent assay; 55% of 10,000 active; in the data active means inhibition above about 40%
FLuc counter: full-length luciferase signal inhibition, confirmation, counter-screen for Mdm2/MdmX interaction inhibitor project, cell-based, single concentration, SaOS-2; shares compounds with Mdm2 MdmX PPI; SaOS-2 full-length luciferase counterscreen, luminescence; inhibition, % at 8 µM; 77% of 6,200 active; AID 504607, 2011;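 active means mean inhibition at 8 µM reaching about 37%, which flags the compound as non-specific, limit read from the data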;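 further: p53-null SaOS-2 cells with luciferase driven by a doxycycline-inducible promoter; compound on cells about two nights before reading with doxycycline added after day one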
An asterisk follows results filed as active; ? = inconclusive; / = no result shown.

SMILES	UPR XBP1 act	CSC inhib	Beta apoptosis	T cruzi repl	Mdm2 MdmX PPI	CHOP UPR activ	XBP1 UPR conf	Mdm2-MdmX conf	others
COc1ccc(C(=O)NC(=S)NNC(=O)[C@H]2C[C@@H]2c2ccccc2)cc1OC	65*	29	18	-11	62*	1	14	20
N#Cc1ccc(CN2CCN(C(=O)c3cc(C4CC4)nn3-c3ccccc3)CC2)cc1	-1	3	5	/	-10	0	/	/
Cn1c(=O)cc(OCCCC(=O)NCc2cccnc2)c2ccccc21	-1	-1	0	-10	-10	-2	/	/
Cn1c(=O)c2c(nc(Cl)n2CC(=O)N2CCCCC2)n(C)c1=O	1	-8	-5	-9	6	-2	/	/
COc1ccccc1-c1cc(-c2ccccc2)nc(SC(C(N)=O)c2ccccc2)c1C#N (stereo not drawn)	70*	12	41	46	93*	13	46*	58*	FLuc counter=19
COc1cccc(NC(=O)CN(C)C(=O)C2=COCCO2)c1	2	/	/	/	-5	1	/	/
CC1(C)CC[C@@]23CC[C@]4(C)[C@@](OC2=O)(C3C1)[C@H]1O[C@H]1C1[C@@]2(C)CC[C@H](O)C(C)(C)C2CC[C@]14C (stereo partly drawn)	50*	-15	3	3	75*	0	46*	-5
CCC(C)[C@H](NC(=O)[C@@H]1Cc2c([nH]c3ccccc23)C2c3ccccc3C(=O)N21)C(=O)N1CCC[C@@H]1C(=O)O (stereo partly drawn)	-4	-4	/	-28	-11	0	/	/
Cc1c(CCOC(=O)CC23CC4CC(CC(C4)C2)C3)sc[n+]1CC(=O)c1ccc(Br)cc1	34*	118*	38	13	51*	3	1	-2
O=S(=O)(NCC(c1ccco1)N1CCc2ccccc2C1)c1ccc(Br)cc1 (stereo not drawn)	-3	18	-3	28	14	-1	/	/
c1ccc(-c2sc3ccccc3c2-c2ccc(OCCN3CCCC3)cc2)cc1	32*	107*	6	/	100*	3	19	46*	FLuc counter=58*
COCCn1nnnc1C(c1ccc(OC)c(OC)c1)N1CCN(c2nc3ccccc3s2)CC1 (stereo not drawn)	1	-10	-10	6	11	0	/	/
Cc1sc2ncn(CC(=O)OC(C)C(=O)NC(C)(C)C)c(=O)c2c1C (stereo not drawn)	-1	-10	1	-12	7	-1	/	/
COc1ccc(Cn2c(SCc3ccccc3C)nc3cc(OC)c(OC)cc3c2=N)cc1	115*	100*	108*	48	97*	16	61*	52*	FLuc counter=48*
CCN1c2ccccc2S(=O)(=O)c2ccccc21	-4	-2	-11	-11	0	0	/	/
Cc1ccc2c(c1)C(=O)C(=O)N2Cc1ccc(C(F)(F)F)cc1	51*	53	-13	/	72*	2	46*	14
O=C(Nc1ccc(Cl)c(Cl)c1)C1=Cc2ccccc2OC1	6	50	-4	17	-47	2	/	/
O=C(Cn1cnc2sc(-c3ccccc3)cc2c1=O)NCc1ccco1	-4	44	-2	/	46	1	/	/
Cc1cc(C(=O)CSc2nnc(C3CC3)n2C2CC2)c(C)n1C(C)C	-2	/	2	/	7	1	/	/
CCCCN(CC)S(=O)(=O)c1ccc(C(=O)N(CCCN(C)C)c2nc3cc(C)cc(C)c3s2)cc1	45*	99*	43	67*	71*	4	36*	10
O=[N+]([O-])c1ccc(NC(=S)NCc2ccncc2)cc1	-3	-21	/	5	5	-1	/	/
Cc1nc(N2CCCCC2)nc(N2CCCCC2)c1C=O	1	-5	5	-7	0	0	/	/
O=C(Oc1ccc2c(c1)OCO2)c1cc2c(s1)CCC2	37*	-2	9	-8	97*	35	9	78*	FLuc counter=21
Cc1ccc(C)c(NC(=O)CCn2nc(C)cc2C)c1	-3	-4	/	1	16	0	/	/
COc1ccc2cc1Oc1ccc(cc1)C[C@H]1c3c(cc(OC)c4c3Oc3c(ccc5c3[C@H](C2)N(C)CC5)O4)CCN1C	68*	105*	122*	/	100*	19	52*	42*	FLuc counter=11
SMILES	UPR XBP1 act	CSC inhib	Beta apoptosis	T cruzi repl	Mdm2 MdmX PPI	CHOP UPR activ	XBP1 UPR conf	Mdm2-MdmX conf	others
O=C(CC12CC3CC(CC(C3)C1)C2)Nc1c(F)cccc1F	3	/	/	-4	14	1	/	/
CCn1c(SCC(=O)N2CCN(c3ccccc3)CC2)nc2c([nH]c3ccccc32)c1=O	32*	14	19	-8	58*	18	30	28	FLuc counter=86*
O=C(Cn1ccc2cc(S(=O)(=O)N3CCCC3)ccc21)NCCc1ccccc1	1	-2	2	-24	13	-1	/	/
Cn1ncc(S(=O)(=O)Cc2ccccc2)c(Cl)c1=O	-4	-9	3	-10	25	-7	/	/
Oc1ccc(/C=N/Nc2nc(N3CCCCCC3)nc(N3CCCCCC3)n2)c(O)c1	39*	/	2	43	66*	11	11	-13
Cc1cccc2cc(C(c3nnnn3Cc3ccccc3)N3CCCc4ccccc43)c(=O)[nH]c12 (stereo not drawn)	76*	/	-7	5	88*	11	28*	2
C#CCOCCOCCOCCNc1nc(N2CCN(C(=O)CCCCCCCCCCNC(=O)[C@H](CCCCN)n3cc(C[C@@H](C)CC)nn3)CC2)nc(N2CCN(C(=O)CCCCCCCCCCNC(=O)[C@@H]([C@H](C)O)n3cc(C)nn3)CC2)n1	40*	19	99*	/	97*	29	1	97*	FLuc counter=7
Cc1ccccc1NC(=O)c1ccc(-c2ccc(Cl)cc2Cl)o1	2	47	1	7	27	2	/	/
CN1CCC(OC(=O)COc2ccccc2)CC1	0	-7	-4	-4	-7	1	/	/
